In ChEMBL document CHEMBL4339192, “De Novo Designed Amphipathic α-Helical Antimicrobial Peptides Incorporating Dab and Dap Residues on the Polar Face To Treat the Gram-Negative Pathogen, Acinetobacter baumannii” (J Med Chem, 2019):
Values after ≈ are worked out from the molar mass of the structure shown. Where a SMILES comes first, the peptide text is derived from it. [ ]: non-standard residue; d: D form. Dab = NCC[C@H](N)C(=O)O

Columns and labels:
Acinetobacter baumannii [1] = assay: Antibacterial activity against Acinetobacter baumannii isolate 1021371 measured after 24 hrs by microtiter dilution method; assay type: functional; settings: isolate 1021371, 24 h
Summary of the method: (§1)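 Broth microdilution in Mueller-Hinton (MH) medium. […] Plates were incubated 24 h at 37 °C. MIC was the lowest peptide concentration that inhibited growth, based on three sets of replicates.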

Acinetobacter baumannii [2] = assay: Antibacterial activity against Acinetobacter baumannii isolate 1035794 measured after 24 hrs by microtiter dilution method; assay type: functional; settings: isolate 1035794, 24 h; summary of the method: as §1
Acinetobacter baumannii [3] = assay: Ratio of MIC for Acinetobacter baumannii 649 measured in presence of 25% human serum to MIC for Acinetobacter baumannii 649 in absence of 25% human serum; assay type: functional
Summary of the method: (§2)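 Blood strain 649 was tested by MH broth microdilution with and without 25% (v/v) human serum added to the medium. The test used a final inoculum of 5 × 10^5 cfu/mL and incubation at 37 °C. The ratio is the MIC in serum over the MIC in MH alone.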

Acinetobacter baumannii [4] = assay: Antibacterial activity against Acinetobacter baumannii isolate 981650 measured after 24 hrs by microtiter dilution method; assay type: functional; settings: isolate 981650, 24 h; summary of the method: as §1
Acinetobacter baumannii [5] = assay: Antibacterial activity against Acinetobacter baumannii isolate 964304 measured after 24 hrs by microtiter dilution method; assay type: functional; settings: isolate 964304, 24 h; summary of the method: as §1
Acinetobacter baumannii [6] = assay: Antibacterial activity against Acinetobacter baumannii isolate 963618 measured after 24 hrs by microtiter dilution method; assay type: functional; settings: isolate 963618, 24 h; summary of the method: as §1
[7] = Therapeutic index, ratio of HC50 for human RBC to MIC for polymyxin B/colistin-resistant Acinetobacter baumannii M89952; assay type: toxicity; settings: human red blood cells, read-out: TI
Summary of the method: (§3)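 T.I. = HC50/MIC. For HC50, peptide (quantified by amino acid analysis) was two-fold serially diluted over 12 concentrations up to 1000 μg/mL. It was incubated with 1% fresh human erythrocytes in PBS, pH 7.4, for 18 h at 37 °C. After 800g centrifugation, hemoglobin was read at 570 nm against water (100%) and no-peptide (0%) controls. HC50 came from a lysis-versus-concentration plot, average of 3 replicates.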

Acinetobacter baumannii [8] = assay: Antibacterial activity against polymyxin B/colistin-resistant Acinetobacter baumannii M89953 measured after 24 hrs by microtiter dilution method; assay type: functional; settings: M89953, 24 h; summary of the method: as §1
Acinetobacter baumannii [9] = assay: Antibacterial activity against Acinetobacter baumannii isolate 952654 measured after 24 hrs by microtiter dilution method; assay type: functional; settings: isolate 952654, 24 h; summary of the method: as §1
Acinetobacter baumannii [10] = assay: Antibacterial activity against Acinetobacter baumannii isolate 1001611 measured after 24 hrs by microtiter dilution method; assay type: functional; settings: isolate 1001611, 24 h; summary of the method: as §1
Acinetobacter baumannii [11] = assay: Antibacterial activity against Acinetobacter baumannii isolate 968886 measured after 24 hrs by microtiter dilution method; assay type: functional; settings: isolate 968886, 24 h; summary of the method: as §1
Acinetobacter baumannii [12] = assay: Antibacterial activity against polymyxin B/colistin-resistant Acinetobacter baumannii M89941 measured after 24 hrs by microtiter dilution method; assay type: functional; settings: M89941, 24 h; summary of the method: as §1
Acinetobacter baumannii [13] = assay: Antibacterial activity against polymyxin B/colistin-resistant Acinetobacter baumannii M89949 measured after 24 hrs by microtiter dilution method; assay type: functional; settings: M89949, 24 h; summary of the method: as §1
Acinetobacter baumannii [14] = assay: Antibacterial activity against polymyxin B/colistin-resistant Acinetobacter baumannii M89955 measured after 24 hrs by microtiter dilution method; assay type: functional; settings: M89955, 24 h; summary of the method: as §1
Acinetobacter baumannii [15] = assay: Antibacterial activity against Acinetobacter baumannii isolate 1035166 measured after 24 hrs by microtiter dilution method; assay type: functional; settings: isolate 1035166, 24 h; summary of the method: as §1
Acinetobacter baumannii [16] = assay: Antibacterial activity against Acinetobacter baumannii isolate 963659 measured after 24 hrs by microtiter dilution method; assay type: functional; settings: isolate 963659, 24 h; summary of the method: as §1
Acinetobacter baumannii [17] = assay: Antibacterial activity against polymyxin B/colistin-resistant Acinetobacter baumannii M89951 measured after 24 hrs by microtiter dilution method; assay type: functional; settings: M89951, 24 h; summary of the method: as §1
Acinetobacter baumannii [18] = assay: Antibacterial activity against polymyxin B/colistin-resistant Acinetobacter baumannii M89952 measured after 24 hrs by microtiter dilution method; assay type: functional; settings: M89952, 24 h; summary of the method: as §1
[19] = Therapeutic index, ratio of HC50 for human RBC to MIC for polymyxin B/colistin-resistant Acinetobacter baumannii M89941; assay type: toxicity; settings: human red blood cells, read-out: TI; summary of the method: as §3
[20] = Hemolytic activity against human RBC measured after 18 hrs by spectrophotometric method; assay type: ADME, cell-based, Erythrocyte; settings: human red blood cells (erythrocytes)
Summary of the method: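 Peptide (amount by amino acid analysis), two-fold serial dilutions at 12 concentrations up to 1000 μg/mL, with 1% human erythrocytes in PBS pH 7.4, 37 °C, 18 h. Unlysed cells removed by centrifugation (800g); hemoglobin read at 570 nm. Water-lysed cells = 100%, no-peptide cells = 0%. HC50 from plot of % lysis vs concentration (μM), average of 3 replicates.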

Acinetobacter baumannii [21] = assay: Antibacterial activity against Acinetobacter baumannii isolate 9383370 measured after 24 hrs by microtiter dilution method; assay type: functional; settings: isolate 9383370, 24 h; summary of the method: as §1
Acinetobacter baumannii [22] = assay: Antibacterial activity against Acinetobacter baumannii isolate 1007660 measured after 24 hrs by microtiter dilution method; assay type: functional; settings: isolate 1007660, 24 h; summary of the method: as §1
Acinetobacter baumannii [23] = assay: Antibacterial activity against Acinetobacter baumannii isolate 977751 measured after 24 hrs by microtiter dilution method; assay type: functional; settings: isolate 977751, 24 h; summary of the method: as §1
Acinetobacter baumannii [24] = assay: Antibacterial activity against Acinetobacter baumannii isolate 1010282 measured after 24 hrs by microtiter dilution method; assay type: functional; settings: isolate 1010282, 24 h; summary of the method: as §1
[25] = Therapeutic index, ratio of HC50 for human RBC to MIC for polymyxin B/colistin-resistant Acinetobacter baumannii M89949; assay type: toxicity; settings: human red blood cells, read-out: TI; summary of the method: as §3
Acinetobacter baumannii [26] = assay: Antibacterial activity against Acinetobacter baumannii 649 measured after 24 hrs by microtiter dilution method; assay type: functional; settings: Acinetobacter baumannii, 649, 24 h; summary of the method: as §1
[27] = Therapeutic index, ratio of HC50 for human RBC to MIC for polymyxin B/colistin-resistant Acinetobacter baumannii M89955; assay type: toxicity; settings: human red blood cells, read-out: TI; summary of the method: as §3
[28] = Therapeutic index, ratio of HC50 for human RBC to MIC for polymyxin B/colistin-resistant Acinetobacter baumannii M89953; assay type: toxicity; settings: human red blood cells, read-out: TI; summary of the method: as §3
Acinetobacter baumannii [29] = assay: Antibacterial activity against Acinetobacter baumannii isolate 1010245 measured after 24 hrs by microtiter dilution method; assay type: functional; settings: isolate 1010245, 24 h; summary of the method: as §1
Acinetobacter baumannii [30] = assay: Antibacterial activity against Acinetobacter baumannii isolate 1002956 measured after 24 hrs by microtiter dilution method; assay type: functional; settings: isolate 1002956, 24 h; summary of the method: as §1
Acinetobacter baumannii [31] = assay: Antibacterial activity against Acinetobacter baumannii isolate 961997 measured after 24 hrs by microtiter dilution method; assay type: functional; settings: isolate 961997, 24 h; summary of the method: as §1
Acinetobacter baumannii [32] = assay: Antibacterial activity against polymyxin B/colistin-resistant Acinetobacter baumannii M89963 measured after 24 hrs by microtiter dilution method; assay type: functional; settings: M89963, 24 h; summary of the method: as §1
Acinetobacter baumannii [33] = assay: Antibacterial activity against Acinetobacter baumannii isolate 1018887 measured after 24 hrs by microtiter dilution method; assay type: functional; settings: isolate 1018887, 24 h; summary of the method: as §1
Acinetobacter baumannii [34] = assay: Antibacterial activity against Acinetobacter baumannii isolate 1017395 measured after 24 hrs by microtiter dilution method; assay type: functional; settings: isolate 1017395, 24 h; summary of the method: as §1
[35] = Therapeutic index, ratio of HC50 for human RBC to MIC for polymyxin B/colistin-resistant Acinetobacter baumannii M89951; assay type: toxicity; settings: human red blood cells, read-out: TI; summary of the method: as §3
Acinetobacter baumannii [36] = assay: Antibacterial activity against Acinetobacter baumannii 649 measured after 24 hrs in presence of 25% human serum by microtiter dilution method; assay type: functional; settings: Acinetobacter baumannii, 649, 24 h; summary of the method: as §2
[37] = Therapeutic index, ratio of HC50 for human RBC to MIC for polymyxin B/colistin-resistant Acinetobacter baumannii M89963; assay type: toxicity; settings: human red blood cells, read-out: TI; summary of the method: as §3
Acinetobacter baumannii [38] = assay: Antibacterial activity against Acinetobacter baumannii isolate 965463 measured after 24 hrs by microtiter dilution method; assay type: functional; settings: isolate 965463, 24 h; summary of the method: as §1

## CC(=O)N[C@H](CCCCN)C(=O)N[C@H](CC(C)C)C(=O)N[C@@H](CCN)C(=O)N[C@H](CO)C(=O)N[C@H](CC(C)C)C(=O)N[C@H](CC(C)C)C(=O)N[C@@H](CCN)C(=O)N[C@@H](C(=O)N[C@H](CC(C)C)C(=O)N[C@H](CO)C(=O)N[C@@H](CCN)C(=O)N[C@H](C)C(=O)N[C@H](C)C(=O)N[C@H](C)C(=O)N[C@H](C)C(=O)N[C@H](C)C(=O)N[C@H](CC(C)C)C(=O)N[C@@H](CCN)C(=O)N[C@@H](C(=O)N[C@H](CC(C)C)C(=O)N[C@H](CC(C)C)C(=O)N[C@@H](CCN)C(=O)N[C@H](C)C(=O)N[C@H](CC(C)C)C(=O)N[C@H](CO)C(=O)N[C@@H](CCN)C(N)=O)[C@H](C)O)[C@H](C)O (Ac-[dK][dL][Dab][dS][dL][dL][Dab][dT][dL][dS][Dab][dA][dA][dA][dA][dA][dL][Dab][dT][dL][dL][Dab][dA][dL][dS][Dab]-NH2)
Acinetobacter baumannii [1]
  MIC: 0.8 µM (≈ 2.07 µg/mL)
Acinetobacter baumannii [2]
  MIC: 0.8 µM (≈ 2.07 µg/mL)
Acinetobacter baumannii [3]
  Ratio: 4
Acinetobacter baumannii [4]
  MIC: 0.4 µM (≈ 1.03 µg/mL)
Acinetobacter baumannii [5]
  MIC: 1.5 µM (≈ 3.87 µg/mL)
Acinetobacter baumannii [6]
  MIC: 0.8 µM (≈ 2.07 µg/mL)
[7]
  selectivity ratio: 8.6
Acinetobacter baumannii [8]
  MIC: 0.8 µM (≈ 2.07 µg/mL)
Acinetobacter baumannii [9]
  MIC: 0.8 µM (≈ 2.07 µg/mL)
Acinetobacter baumannii [10]
  MIC: 0.8 µM (≈ 2.07 µg/mL)
Acinetobacter baumannii [11]
  MIC: 0.8 µM (≈ 2.07 µg/mL)
Acinetobacter baumannii [12]
  MIC: 1.5 µM (≈ 3.87 µg/mL)
Acinetobacter baumannii [13]
  MIC: 0.8 µM (≈ 2.07 µg/mL)
Acinetobacter baumannii [14]
  MIC: 0.8 µM (≈ 2.07 µg/mL)
Acinetobacter baumannii [15]
  MIC: 0.8 µM (≈ 2.07 µg/mL)
Acinetobacter baumannii [16]
  MIC: 0.4 µM (≈ 1.03 µg/mL)
Acinetobacter baumannii [17]
  MIC: 0.8 µM (≈ 2.07 µg/mL)
Acinetobacter baumannii [18]
  MIC: 0.8 µM (≈ 2.07 µg/mL)
[19]
  selectivity ratio: 8.6
[20]
  HC50 at 18 h: 7.7 µM
Acinetobacter baumannii [21]
  MIC: 1.5 µM (≈ 3.87 µg/mL)
Acinetobacter baumannii [22]
  MIC: 0.8 µM (≈ 2.07 µg/mL)
Acinetobacter baumannii [23]
  MIC: 3.1 µM (≈ 8.01 µg/mL)
Acinetobacter baumannii [24]
  MIC: 0.8 µM (≈ 2.07 µg/mL)
[25]
  selectivity ratio: 8.6
Acinetobacter baumannii [26]
  MIC: 0.8 µM (≈ 2.07 µg/mL)
[27]
  selectivity ratio: 8.6
[28]
  selectivity ratio: 8.6
Acinetobacter baumannii [29]
  MIC: 0.8 µM (≈ 2.07 µg/mL)
Acinetobacter baumannii [30]
  MIC: 0.8 µM (≈ 2.07 µg/mL)
Acinetobacter baumannii [31]
  MIC: 0.8 µM (≈ 2.07 µg/mL)
Acinetobacter baumannii [32]
  MIC: 0.8 µM (≈ 2.07 µg/mL)
Acinetobacter baumannii [33]
  MIC: 0.5 µM (≈ 1.29 µg/mL)
Acinetobacter baumannii [34]
  MIC: 0.8 µM (≈ 2.07 µg/mL)
[35]
  selectivity ratio: 8.6
Acinetobacter baumannii [36]
  MIC: 3 µM
[37]
  selectivity ratio: 8.6
Acinetobacter baumannii [38]
  MIC: 0.8 µM (≈ 2.07 µg/mL)
